Columns and labels:
[1] = Antiaggregatory activity in human platelets assessed as inhibition of thrombin-induced platelet aggregation preincubated for 3 mins before thrombin challenge by turbidimetry analysis; format: functional, cell-based
Method in brief: (§1)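 Washed platelets from ACD-anticoagulated blood of drug-free healthy volunteers, resuspended at 3 × 10⁸/ml in Tyrode's solution with Ca²⁺ 2 mM, glucose 11.1 mM and BSA 3.5 mg/ml. Platelets were stirred at 1200 rpm and 37 °C for 3 min with DMSO (0.5%, vehicle) or compound, then the inducer was added. Aggregation was read by light-transmission aggregometry. IC50 is the mean of two independent experiments (TPA lines n = 3).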

HBL-100 [2] = experiment: Cytotoxicity against human HBL100 cells at 20 uM after 72 hrs by MTT assay; format: functional; conditions: HBL-100, 72 h
HBL-100 [3] = experiment: Cytotoxicity against human HBL100 cells after 72 hrs by MTT assay; format: functional, cell-based; conditions: HBL-100, 72 h
Method in brief: (§2)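 MDA-MB-231 breast cancer or HBL-100 non-malignant breast epithelial cells: freshly trypsinized cells seeded at 8000 per well, with compound added from DMSO-diluted stock. After 72 h, attached cells were given MTT (0.5 mg/mL, 1 h) and solubilized in DMSO.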

[4] = Antiaggregatory activity in human platelets assessed as inhibition of collagen-induced platelet aggregation preincubated for 3 mins before collagen challenge by turbidimetry analysis; format: functional, cell-based; method in brief: as §1
[5] = Antiaggregatory activity in human platelets assessed as inhibition of A23187-induced platelet aggregation preincubated for 3 mins before A23187 challenge by turbidimetry analysis; format: functional, cell-based; method in brief: as §1
[6] = Antiaggregatory activity in human platelets assessed as inhibition of TPA-induced platelet aggregation preincubated for 3 mins before TPA challenge by turbidimetry analysis; format: functional, cell-based; method in brief: as §1
[7] = tested on: Integrin alpha-IIb/beta-3 (Homo sapiens); experiment: Inhibition of glycoprotein 2b/3a activation in human platelets assessed as inhibition of thrombin-induced PAC-1 binding preincubated for 3 mins before thrombin challenge after 15 mins by flow cytometry; conditions: 0.25 h
MDA-MB-231 [8] = experiment: Cytotoxicity against human MDA-MB-231 cells at 20 uM after 72 hrs by MTT assay; format: functional; conditions: MDA-MB-231, 72 h
MDA-MB-231 [9] = experiment: Cytotoxicity against human MDA-MB-231 cells after 72 hrs by MTT assay; format: functional, cell-based; conditions: MDA-MB-231, 72 h; method in brief: as §2

Compound | IC50 [1] [nM] | inhibition at 20 µM (HBL-100 [2]) [%] | IC50 (HBL-100 [3]) [nM] | IC50 [4] [nM] | IC50 [5] [nM] | IC50 [6] [nM] | Activity [7] | inhibition at 20 µM (MDA-MB-231 [8]) [%] | IC50 (MDA-MB-231 [9]) [nM]
COc1cc(/C=C/[N+](=O)[O-])ccc1OC(=O)c1ccc(C(C)(C)C)cc1 | 600 | -2.1 | > 20000 | 600 | 1100 | 3500 | Dose-dependent effect | 2.5 | > 20000
COc1cc(/C=C/[N+](=O)[O-])ccc1OC(=O)c1cccc(Cl)c1Cl | 700 | 11.5 | > 20000 | 600 | 3300 | 5300 | Dose-dependent effect | -4.9 | > 20000

Reference: ChEMBL document CHEMBL1268838, “The synthesis and biologic evaluation of anti-platelet and cytotoxic β-nitrostyrenes” (Bioorg Med Chem, 2010)
